From ChEMBL document CHEMBL1177854, “Synthesis of bile acid derivatives and in vitro cytotoxic activity with pro-apoptotic process on multiple myeloma (KMS-11), glioblastoma multiforme (GBM), and colonic carcinoma (HCT-116) human cell lines” (Eur J Med Chem, 2010)
The source made the active and inactive calls. The calls are words filed in the database; no cut-off is given here.

Assays:
[1] = system: HCT-116; assay: Cytotoxicity against human HCT116 cells after 24 hrs by neutral red uptake assay; type: functional, cell-based; conditions: HCT-116, 24 h
Method in brief: (§1)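 GBM-12 (brain tumour line), KMS-11 myeloma or HCT-116 colon carcinoma cells exposed to compound for 24 h; viability read by neutral red uptake. IC50 taken from dose-response curves; mean of three experiments ± standard error.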

[2] = Cytotoxicity against human KMS11 cells after 24 hrs by neutral red uptake assay; type: functional, cell-based; conditions: KMS-11, 24 h; method in brief: as §1
[3] = system: GBM; assay: Cytotoxicity against human GBM cells after 24 hrs by neutral red uptake assay; type: functional, cell-based; method in brief: as §1
[4] = Lipophilicity, log P of the compound; type: physicochemical; conditions: octanol/water
Method in brief: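 Log P calculated in silico with the ALogP program; not measured experimentally.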

[5] = system: KMS-11; assay: Induction of apoptosis in human KMS11 cells assessed as DNA fragmentation after 48 hrs; type: functional, cell-based
Method in brief: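 KMS-11 cultures treated for 48 h; culture supernatants run on agarose gel electrophoresis against a 100 bp DNA ladder to detect DNA fragmentation.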

[6] = system: GBM; assay: Induction of apoptosis in human GBM cells assessed as dead cells at 20 uM after 24 hrs using annexin V stain by FACSCalibur flow cytometry; type: functional
[7] = system: KMS-11; assay: Induction of apoptosis in human KMS11 cells assessed as apoptotic nuclei at 20 uM after 24 hrs by microscopy relative to control; type: functional
[8] = system: HCT-116; assay: Induction of apoptosis in human HCT116 cells assessed as dead cells at 20 uM after 24 hrs using annexin V stain by FACSCalibur flow cytometry; type: functional
Method in brief: (§2)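 Cells were exposed to compound for 24 h alongside untreated control cultures. They were then labelled with FITC-conjugated annexin V to mark early apoptosis. The percentage of apoptotic cells was read by flow cytometry.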

[9] = system: KMS-11; assay: Induction of apoptosis in human KMS11 cells assessed as dead cells at 20 uM after 24 hrs using annexin V stain by FACSCalibur flow cytometry; type: functional; method in brief: as §2
[10] = system: KMS-11; assay: Induction of apoptosis in human KMS11 cells assessed as apoptotic nuclei at 40 uM after 24 hrs by microscopy relative to control; type: functional
[11] = system: KMS-11; assay: Induction of apoptosis in human KMS11 cells assessed as apoptotic nuclei at 10 uM after 24 hrs by microscopy relative to control; type: functional

SMILES | IC50 [1] [µM] | IC50 [2] [µM] | IC50 [3] [µM] | logP [4] | logP ([4]; read-out: logP) | Activity [5] | Activity [6] [%] | Activity [7] [%] | Activity [8] [%] | Activity [9] [%] | Activity [10] [%] | Activity [11] [%]
C[C@H](CCC(=O)O)[C@H]1CC[C@H]2[C@@H]3[C@@H](O)C[C@@H]4C[C@H](O)CC[C@]4(C)[C@H]3CC[C@]12C [URSODIOL] | > 50 | > 50 | > 50 | 4.014 |  |  |  |  |  |  |  | 
C[C@H](CCC(=O)N1CCN(C/C=C/c2ccccc2)CC1)[C@H]1CC[C@H]2[C@@H]3[C@H](O)C[C@@H]4C[C@H](O)CC[C@]4(C)[C@H]3C[C@H](O)[C@]12C | > 50 | > 50 | > 50 |  | 4.71 |  |  |  |  |  |  | 
C[C@H](CCC(=O)NN1CCN(C)CC1)[C@H]1CC[C@H]2[C@@H]3[C@H](O)C[C@@H]4C[C@H](O)CC[C@]4(C)[C@H]3C[C@H](O)[C@]12C | > 50 | > 50 | > 50 |  | 2.16 |  |  |  |  |  |  | 
C[C@H](CCC(=O)NN1CCN(C)CC1)[C@H]1CC[C@H]2[C@@H]3[C@@H](O)C[C@@H]4C[C@H](O)CC[C@]4(C)[C@H]3CC[C@]12C | > 50 | > 50 | > 50 |  | 3.26 |  |  |  |  |  |  | 
C[C@H](CCC(=O)O)[C@H]1CC[C@H]2[C@@H]3[C@H](O)C[C@@H]4C[C@H](O)CC[C@]4(C)[C@H]3C[C@H](O)[C@]12C [CHOLIC ACID] | > 50 | > 50 | > 50 | 2.912 |  |  |  |  |  |  |  | 
C[C@H](CCC(=O)NN1CCN(C)CC1)[C@H]1CC[C@H]2[C@@H]3[C@H](O)C[C@@H]4C[C@H](O)CC[C@]4(C)[C@H]3CC[C@]12C | > 50 | ≥ 50 | ≥ 50 |  | 3.26 |  |  |  |  |  |  | 
C[C@H](CCC(=O)N1CCN(C/C=C/c2ccccc2)CC1)[C@H]1CC[C@H]2[C@@H]3[C@@H](O)C[C@@H]4C[C@H](O)CC[C@]4(C)[C@H]3CC[C@]12C | 31.4 | 28.1 | 24.7 |  | 5.81 | Active | 78 | 59 | 45 | 96 | 35 | 84
C[C@H](CCC(=O)N1CCN(C/C=C/c2ccccc2)CC1)[C@H]1CC[C@H]2[C@@H]3[C@H](O)C[C@@H]4C[C@H](O)CC[C@]4(C)[C@H]3CC[C@]12C | 18.5 | 8.5 | 16.5 |  | 5.81 |  |  |  |  |  |  | 
C[C@H](CCC(=O)O)[C@H]1CC[C@H]2[C@@H]3[C@H](O)C[C@@H]4C[C@H](O)CC[C@]4(C)[C@H]3CC[C@]12C [CHENODIOL] | > 50 | > 50 | > 50 | 4.014 |  |  |  |  |  |  |  | 
